Laboratory results taken from ChEMBL document CHEMBL1157017, “Synthesis and pharmacological evaluation of new 5-(cyclo)alkyl-5-phenyl- and 5-spiroimidazolidine-2,4-dione derivatives. Novel 5-HT1A receptor agonist with potential antidepressant and anxiolytic activity” (Eur J Med Chem, 2010).
Active and inactive are the calls of the source. The rule behind the calls is not given here.

Experiments:
[1] = target: T1, 5-hydroxytryptamine receptor 1A (Rattus norvegicus, UniProt P19327); experiment: Displacement of [3H]8OH-DPAT from 5HT1A in rat brain cerebral cortex; assay type: tissue-based
T1 sequence (P19327 whole entry): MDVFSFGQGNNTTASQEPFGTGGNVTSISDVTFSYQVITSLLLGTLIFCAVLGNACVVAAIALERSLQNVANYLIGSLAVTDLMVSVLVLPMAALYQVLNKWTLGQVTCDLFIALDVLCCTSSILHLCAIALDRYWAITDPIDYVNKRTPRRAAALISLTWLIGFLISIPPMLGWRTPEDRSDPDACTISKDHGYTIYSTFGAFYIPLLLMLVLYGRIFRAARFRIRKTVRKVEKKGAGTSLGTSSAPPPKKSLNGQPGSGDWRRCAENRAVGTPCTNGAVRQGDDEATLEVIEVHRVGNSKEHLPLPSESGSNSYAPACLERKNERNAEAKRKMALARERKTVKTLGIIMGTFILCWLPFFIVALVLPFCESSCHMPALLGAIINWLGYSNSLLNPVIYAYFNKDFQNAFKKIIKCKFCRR
Method in brief: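 Rat cerebral cortex membranes (9 mg wet weight) in 50 mM Tris-HCl pH 7.7 with pargyline, CaCl2 and 0.1% ascorbic acid. Incubated 15 min at 37 °C with 1 nM [3H]-8-OH-DPAT and compound at 10^-10–10^-4 M. Nonspecific binding defined with serotonin. GF/B filtration and scintillation counting, in duplicate, with iterative curve fitting.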

[2] = target: 5-hydroxytryptamine receptor 2A (Rattus norvegicus, UniProt P14842); experiment: Displacement of [3H]ketanserin from 5HT2A in rat brain cerebral cortex; assay type: tissue-based
5-hydroxytryptamine receptor 2A, sequence (P14842 whole entry): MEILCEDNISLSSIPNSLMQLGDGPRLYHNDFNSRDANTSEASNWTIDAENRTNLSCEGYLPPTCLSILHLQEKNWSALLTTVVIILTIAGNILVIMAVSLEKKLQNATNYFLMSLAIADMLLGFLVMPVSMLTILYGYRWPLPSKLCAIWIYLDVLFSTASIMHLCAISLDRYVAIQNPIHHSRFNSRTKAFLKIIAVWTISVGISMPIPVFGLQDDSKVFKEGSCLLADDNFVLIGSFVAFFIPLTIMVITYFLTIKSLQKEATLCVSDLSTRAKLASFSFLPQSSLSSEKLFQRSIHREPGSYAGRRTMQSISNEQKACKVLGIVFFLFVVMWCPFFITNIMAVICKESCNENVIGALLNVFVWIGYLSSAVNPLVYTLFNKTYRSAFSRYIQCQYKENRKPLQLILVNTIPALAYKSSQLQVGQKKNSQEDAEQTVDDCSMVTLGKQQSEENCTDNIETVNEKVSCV
Method in brief: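 Rat cerebral cortex membranes in 50 mM Tris-HCl pH 7.7 were incubated 20 min at 37 °C with 0.6 nM [3H]-ketanserin and compound at 10^-10–10^-4 M. Mianserin served as displacer. Filtration through GF/B, scintillation counting, in duplicate, with iterative curve fitting.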

[3] = target: T2, 5-hydroxytryptamine receptor 1A (Rattus norvegicus) (UniProt P19327); experiment: Agonist activity at presynaptic 5HT1A receptor in rat brain cerebral cortex at 20 ug/ml; assay type: functional, tissue-based; conditions: filed as agonist
T2 sequence (whole entry): T1 sequence (P19327 whole entry)

[4] = target: T2, 5-hydroxytryptamine receptor 1A (Rattus norvegicus); experiment: Agonist activity at postsynaptic 5HT1A receptor in rat brain cerebral cortex at 20 ug/ml; assay type: functional, tissue-based
[5] = target: T2, 5-hydroxytryptamine receptor 1A (Rattus norvegicus); experiment: Antagonist activity at postsynaptic 5HT1A receptor in rat brain cerebral cortex at 20 ug/ml; assay type: functional, tissue-based; conditions: filed as antagonist
D(2) dopamine receptor = D(2) dopamine receptor (Rattus norvegicus, UniProt P61169); experiment: Displacement of [3H]spiperone from dopamine D2 receptor in rat brain striatum
D(2) dopamine receptor, sequence (P61169 whole entry): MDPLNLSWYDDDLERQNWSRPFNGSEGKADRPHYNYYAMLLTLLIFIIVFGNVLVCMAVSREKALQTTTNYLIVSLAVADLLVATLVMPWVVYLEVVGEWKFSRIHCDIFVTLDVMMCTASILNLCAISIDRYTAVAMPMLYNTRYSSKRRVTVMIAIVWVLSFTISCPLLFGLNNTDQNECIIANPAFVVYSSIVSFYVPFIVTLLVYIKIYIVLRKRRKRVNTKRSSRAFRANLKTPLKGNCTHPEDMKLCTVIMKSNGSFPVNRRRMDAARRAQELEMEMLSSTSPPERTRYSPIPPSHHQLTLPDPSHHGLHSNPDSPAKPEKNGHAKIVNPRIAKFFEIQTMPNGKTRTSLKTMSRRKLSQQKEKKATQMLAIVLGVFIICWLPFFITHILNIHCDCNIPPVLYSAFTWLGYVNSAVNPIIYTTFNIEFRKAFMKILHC

[6] = Agonist activity at presynaptic 5HT1A receptor in brain cerebral cortex at 20 ug/ml
Mus musculus [7] = experiment: Antidepressant-like activity in Swiss mouse assessed as immobilization time at 5 mg/kg, ip after 30 mins by forced swim test (RVb = 181.4 +/- 4.9 s); assay type: functional; conditions: route intraperitoneal
Mus musculus [8] = experiment: Antidepressant-like activity in Swiss mouse assessed as immobilization time at 10 mg/kg, ip after 30 mins by forced swim test (RVb = 181.4 +/- 4.9 s); assay type: functional; conditions: route intraperitoneal
Mus musculus [9] = experiment: Antidepressant-like activity in Swiss mouse assessed as immobilization time at 20 mg/kg, ip after 30 mins by forced swim test (RVb = 181.4 +/- 4.9 s); assay type: functional; conditions: route intraperitoneal
Mus musculus [10] = experiment: Anxiolytic-like activity in Swiss albino mouse assessed as number of punished crossing at 10 mg/kg, ip after 60 mins by four-plate test (RVb = 3.8 +/- 0.2); assay type: functional; conditions: route intraperitoneal
Mus musculus [11] = experiment: Anxiolytic-like activity in Swiss albino mouse assessed as number of punished crossing at 20 mg/kg, ip after 60 mins by four-plate test (RVb = 3.8 +/- 0.2); assay type: functional; conditions: route intraperitoneal
Mus musculus [12] = experiment: […] in Swiss albino mouse assessed as number of […] crossing of the light beam during 6 mins at 20 mg/kg, ip measured after 30 mins postdose […] (RVb = 107.1 +/- 8.5); assay type: functional; conditions: route intraperitoneal
Mus musculus [13] = experiment: […] in Swiss albino mouse assessed as number of […] crossing of the light beam during 30 mins at 10 mg/kg, ip measured after 30 mins postdose […] (RVb = 249.2 +/- 21); assay type: functional; conditions: route intraperitoneal
Mus musculus [14] = experiment: […] in Swiss albino mouse assessed as number of […] crossing of the light beam during 30 mins at 20 mg/kg, ip measured after 30 mins postdose […] (RVb = 249.2 +/- 21); assay type: functional; conditions: route intraperitoneal
Mus musculus [15] = experiment: Anxiolytic-like activity in Swiss albino mouse assessed as number of punished crossing at 5 mg/kg, ip after 30 mins by four-plate test (RVb = 3.8 +/- 0.2); conditions: route intraperitoneal
Mus musculus [16] = experiment: Anxiolytic-like activity in Swiss albino mouse assessed as number of punished crossing of the light beam during 6 mins at 10 mg/kg, ip measured after 30 mins postdose (RVb = 107.1 +/- 8.5); conditions: route intraperitoneal
[17] = target: 5-hydroxytryptamine receptor 2A (Rattus norvegicus) (UniProt P14842); experiment: Antagonist activity at postsynaptic 5HT2A receptor in rat brain cerebral cortex at 20 ug/ml; assay type: functional, tissue-based; conditions: filed as antagonist
5-hydroxytryptamine receptor 2A (Rattus norvegicus), sequence (P14842 whole entry): as the sequence (P14842 whole entry) above

Mus musculus [18] = experiment: Anxiolytic-like activity in Swiss albino mouse assessed as number of punished crossing at 10 mg/kg, ip after 60 mins by four-plate test (RVb = 4.2 +/- 0.4); assay type: functional; conditions: route intraperitoneal
Mus musculus [19] = experiment: Anxiolytic-like activity in Swiss albino mouse assessed as number of punished crossing at 20 mg/kg, ip after 60 mins by four-plate test (RVb = 4.2 +/- 0.4); assay type: functional; conditions: route intraperitoneal
Mus musculus [20] = experiment: Anxiolytic-like activity in Swiss albino mouse assessed as number of punished crossing at 30 mg/kg, ip after 60 mins by four-plate test (RVb = 4.2 +/- 0.4); assay type: functional; conditions: route intraperitoneal
Mus musculus [21] = experiment: […] in Swiss albino mouse assessed as number of […] crossing of the light beam during 30 mins at 10 mg/kg, ip measured after 30 mins postdose […] (RVb = 210.7 +/- 17.7); assay type: functional; conditions: route intraperitoneal
Mus musculus [22] = experiment: […] in Swiss albino mouse assessed as number of […] crossing of the light beam during 30 mins at 20 mg/kg, ip measured after 30 mins postdose […] (RVb = 210.7 +/- 17.7); assay type: functional; conditions: route intraperitoneal
Mus musculus [23] = experiment: Antidepressant-like activity in Swiss mouse assessed as immobilization time at 10 mg/kg, ip after 30 mins by forced swim test (RVb = 167.1 +/- 6.7 s); assay type: functional; conditions: route intraperitoneal
Mus musculus [24] = experiment: Antidepressant-like activity in Swiss mouse assessed as immobilization time at 20 mg/kg, ip after 30 mins by forced swim test (RVb = 167.1 +/- 6.7 s); assay type: functional; conditions: route intraperitoneal
Mus musculus [25] = experiment: […] in Swiss albino mouse assessed as number of […] crossing of the light beam during 6 mins at 10 mg/kg, ip measured after 30 mins postdose […] (RVb = 94.8 +/- 4.1); assay type: functional; conditions: route intraperitoneal
Mus musculus [26] = experiment: […] in Swiss albino mouse assessed as number of […] crossing of the light beam at 20 mg/kg, ip measured after 30 mins postdose […] (RVb = 94.8 +/- 4.1); conditions: route intraperitoneal
[27] = target: T2, 5-hydroxytryptamine receptor 1A (Rattus norvegicus); experiment: Antagonist activity at presynaptic 5HT1A receptor in rat brain cerebral cortex at 20 ug/ml; assay type: functional, tissue-based; conditions: filed as antagonist
Mus musculus [28] = experiment: Anxiolytic-like activity in Swiss albino mouse assessed as number of punished crossing at 30 mg/kg, ip after 60 mins by four-plate test (RVb = 3.8 +/- 0.2); assay type: functional; conditions: route intraperitoneal

Structure (SMILES) | Ki [1] [nM] | Ki [2] [nM] | Activity [3] | Activity [5] | Ki (D(2) dopamine receptor) [nM] | Activity [17] | further results
COc1ccccc1N1CCN(CCCN2C(=O)NC(C)(c3ccccc3)C2=O)CC1 (racemic) | 47 | 730 | Agonist | – | – | – | Activity [4]: inactive
CC1(c2ccccc2)NC(=O)N(CCCN2CCN(c3cccc(Cl)c3)CC2)C1=O (racemic) | 29 | 312 | – | Antagonist | 3900 | – | Activity [6]: inactive
COc1ccccc1N1CCN(CCCN2C(=O)NC3(CCCc4ccccc43)C2=O)CC1 (racemic) | 23 | 284 | Agonist | – | – | – | Activity ([4]; filed as agonist): Agonist; Time (Mus musculus [7]): 161.2 s; Time (Mus musculus [8]): 121.4 s; Time (Mus musculus [9]): 103.1 s; Activity (Mus musculus [10]): 5.9; Activity (Mus musculus [11]): 4.4; Activity (Mus musculus [12]): 111.6; Activity (Mus musculus [13]): 212.9; Activity (Mus musculus [14]): 225.3; Activity (Mus musculus [15]): 3.9; Activity (Mus musculus [16]): 110
O=C1NC2(CCc3ccccc32)C(=O)N1CCCN1CCN(c2cccc(Cl)c2)CC1 (racemic) | 38 | 53 | Agonist | Antagonist | 6200 | Antagonist | Activity (Mus musculus [18]): 4; Activity (Mus musculus [19]): 4.2; Activity (Mus musculus [20]): 4.2
COc1ccccc1N1CCN(CCCN2C(=O)NC3(CCc4ccccc43)C2=O)CC1 (racemic) | 49 | 653 | Agonist | Antagonist | – | – | –
O=C1NC(c2ccccc2)(C2CC2)C(=O)N1CCCN1CCN(c2ccccc2)CC1 (racemic) | 67 | 100 | – | – | – | – | Activity [4]: inactive; Activity [6]: inactive
CN(C)CCCN1c2ccccc2CCc2ccccc21 [IMIPRAMINE] | – | – | – | – | – | – | Activity (Mus musculus [21]): 208.7; Activity (Mus musculus [22]): 141.6; Time (Mus musculus [23]): 149.1 s; Time (Mus musculus [24]): 107.8 s; Activity (Mus musculus [25]): 94.4; Activity (Mus musculus [26]): 89.1
O=C1NC2(CCCc3ccccc32)C(=O)N1CCCN1CCN(c2ccccc2)CC1 (racemic) | 88 | 25 | – | – | 675 | Antagonist | –
O=C1NC(c2ccccc2)(C2CC2)C(=O)N1CCCN1CCN(c2cccc(Cl)c2)CC1 (racemic) | 13 | 78 | – | Antagonist | – | – | Activity [27]: Antagonist; Activity (Mus musculus [10]): 3.8; Activity (Mus musculus [11]): 3.9; Activity (Mus musculus [28]): 3.7
O=C1NC2(CCc3ccccc32)C(=O)N1CCCN1CCN(c2ccccc2)CC1 (racemic) | 98 | 30 | – | – | 15600 | Antagonist | –
COc1ccccc1N1CCN(CCCN2C(=O)NC(c3ccccc3)(C3CC3)C2=O)CC1 (racemic) | 11 | 710 | Agonist | – | – | – | Activity [4]: inactive
O=C1NC2(CCCc3ccccc32)C(=O)N1CCCN1CCN(c2cccc(Cl)c2)CC1 (racemic) | 350 | 35 | – | – | 1800 | Antagonist | –
CC1(c2ccccc2)NC(=O)N(CCCN2CCN(c3ccccc3)CC2)C1=O (racemic) | 457 | 69 | – | – | – | – | –
